Source: ChEMBL document CHEMBL1123574, “Plant antitumor agents. 28. Resolution of a key tricyclic synthon, 5'(RS)-1,5-dioxo-5'-ethyl-5'-hydroxy-2'H,5'H,6'H-6'-oxopyrano[3' ,4'- f]delta 6,8-tetrahydro-indolizine: total synthesis and antitumor activity of 20(S)- and 20(R)-camptothecin” (1987)

Key:
Format in all cases: functional
[1] = tested on: Mus musculus; assay: L-1210 mouse leukemia life prolongation activity was measured as T/C (mean survival time of treated animals divided by the mean survival time of the controls times 100) at dose 80 mg/kg
How it was run: (§1)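 In vivo L-1210 leukemia in mice, run by NCI contractors by standard procedures. Two intraperitoneal doses given, on day 1 and day 5 of the study. Readout is mean survival time of treated animals over that of controls, ×100 (T/C).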

[2] = tested on: Mus musculus; assay: L-1210 mouse leukemia life prolongation activity was measured as T/C (mean survival time of treated animals divided by the mean survival time of the controls times 100) at dose 10 mg/kg; how it was run: as §1
[3] = tested on: Mus musculus; assay: L-1210 mouse leukemia life prolongation activity was measured as T/C (mean survival time of treated animals divided by the mean survival time of the controls times 100) at dose 20 mg/kg; how it was run: as §1
[4] = tested on: Mus musculus; assay: L-1210 mouse leukemia life prolongation activity was measured as T/C (mean survival time of treated animals divided by the mean survival time of the controls times 100) at dose 40 mg/kg; how it was run: as §1
[5] = tested on: Mus musculus; assay: L-1210 mouse leukemia life prolongation activity was measured as T/C (mean survival time of treated animals divided by the mean survival time of the controls times 100) at dose 2.5 mg/kg; how it was run: as §1
[6] = tested on: Mus musculus; assay: L-1210 mouse leukemia life prolongation activity was measured as T/C (mean survival time of treated animals divided by the mean survival time of the controls times 100) at dose 5 mg/kg; how it was run: as §1
[7] = tested on: Mus musculus; assay: L-1210 mouse leukemia life prolongation activity was measured as T/C(mean survival time of treated animals divided by the mean survival time of the controls times 100) at dose 2.5 mg/kg; how it was run: as §1
[8] = tested on: Mus musculus; assay: L-1210 mouse leukemia life prolongation activity was measured as T/C (mean survival time of treated animals divided by the mean survival time of the controls times 100) at dose 1.25 mg/kg; how it was run: as §1

Compound | T/C [1] | T/C [2] | T/C [3] | T/C [4] | T/C [5] | T/C [6] | T/C [7] | T/C [8]
CC[C@@](O)(C(=O)[O-])c1cc2n(c(=O)c1CO)Cc1cc3ccccc3nc1-2.[Na+] | 215 | 126 | 167 | 181 |  |  |  | 
CC[C@]1(O)C(=O)OCc2c1cc1n(c2=O)Cc2cc3ccccc3nc2-1 |  | 118 | 132 |  | 114 | 114 |  | 
CC[C@@]1(O)C(=O)OCc2c1cc1n(c2=O)Cc2cc3ccccc3nc2-1 [CAMPTOTHECIN] |  | 250 |  |  |  | 185 | 147 | 129
